Results from ChEMBL document CHEMBL5033998, “Discovery of DDO-2213 as a Potent and Orally Bioavailable Inhibitor of the WDR5-Mixed Lineage Leukemia 1 Protein-Protein Interaction for the Treatment of MLL Fusion Leukemia” (J Med Chem, 2021).

Key:
[1] = MRT in Sprague-Dawley rat at 10 mg/kg, po measured upto 24 hrs by LC-MS/MS analysis; format: ADME, organism-based; details: in vivo
Outline: (§1)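 Male SD rats, 6–8 weeks, 220 ± 30 g; single oral dose 10 mg/kg (n = 3). Plasma sampled at 0, 0.25, 0.5, 1, 2, 4, 6, 8 and 24 h, stored at −80 °C, quantified by LC-MS/MS; parameters reported as mean ± SEM.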

[2] = AUC (0 to infinity) in Sprague-Dawley rat at 2 mg/kg, iv measured upto 24 hrs by LC-MS/MS analysis; format: ADME, organism-based; design: route intravenous, dose 2 mg/kg, time <=24; details: in vivo
[3] = Apparent clearance in Sprague-Dawley rat at 10 mg/kg, po measured upto 24 hrs by LC-MS/MS analysis; format: ADME, organism-based; details: in vivo; outline: as §1
[4] = target: Histone-lysine N-methyltransferase, H3 lysine-79 specific (Homo sapiens, UniProt Q8TEK3); test: Inhibition of DOT1L (unknown origin) assessed as effect on H3K79 methylation incubated for 30 mins by Alphascreen assay
Sequence of Histone-lysine N-methyltransferase, H3 lysine-79 specific (Q8TEK3 whole entry): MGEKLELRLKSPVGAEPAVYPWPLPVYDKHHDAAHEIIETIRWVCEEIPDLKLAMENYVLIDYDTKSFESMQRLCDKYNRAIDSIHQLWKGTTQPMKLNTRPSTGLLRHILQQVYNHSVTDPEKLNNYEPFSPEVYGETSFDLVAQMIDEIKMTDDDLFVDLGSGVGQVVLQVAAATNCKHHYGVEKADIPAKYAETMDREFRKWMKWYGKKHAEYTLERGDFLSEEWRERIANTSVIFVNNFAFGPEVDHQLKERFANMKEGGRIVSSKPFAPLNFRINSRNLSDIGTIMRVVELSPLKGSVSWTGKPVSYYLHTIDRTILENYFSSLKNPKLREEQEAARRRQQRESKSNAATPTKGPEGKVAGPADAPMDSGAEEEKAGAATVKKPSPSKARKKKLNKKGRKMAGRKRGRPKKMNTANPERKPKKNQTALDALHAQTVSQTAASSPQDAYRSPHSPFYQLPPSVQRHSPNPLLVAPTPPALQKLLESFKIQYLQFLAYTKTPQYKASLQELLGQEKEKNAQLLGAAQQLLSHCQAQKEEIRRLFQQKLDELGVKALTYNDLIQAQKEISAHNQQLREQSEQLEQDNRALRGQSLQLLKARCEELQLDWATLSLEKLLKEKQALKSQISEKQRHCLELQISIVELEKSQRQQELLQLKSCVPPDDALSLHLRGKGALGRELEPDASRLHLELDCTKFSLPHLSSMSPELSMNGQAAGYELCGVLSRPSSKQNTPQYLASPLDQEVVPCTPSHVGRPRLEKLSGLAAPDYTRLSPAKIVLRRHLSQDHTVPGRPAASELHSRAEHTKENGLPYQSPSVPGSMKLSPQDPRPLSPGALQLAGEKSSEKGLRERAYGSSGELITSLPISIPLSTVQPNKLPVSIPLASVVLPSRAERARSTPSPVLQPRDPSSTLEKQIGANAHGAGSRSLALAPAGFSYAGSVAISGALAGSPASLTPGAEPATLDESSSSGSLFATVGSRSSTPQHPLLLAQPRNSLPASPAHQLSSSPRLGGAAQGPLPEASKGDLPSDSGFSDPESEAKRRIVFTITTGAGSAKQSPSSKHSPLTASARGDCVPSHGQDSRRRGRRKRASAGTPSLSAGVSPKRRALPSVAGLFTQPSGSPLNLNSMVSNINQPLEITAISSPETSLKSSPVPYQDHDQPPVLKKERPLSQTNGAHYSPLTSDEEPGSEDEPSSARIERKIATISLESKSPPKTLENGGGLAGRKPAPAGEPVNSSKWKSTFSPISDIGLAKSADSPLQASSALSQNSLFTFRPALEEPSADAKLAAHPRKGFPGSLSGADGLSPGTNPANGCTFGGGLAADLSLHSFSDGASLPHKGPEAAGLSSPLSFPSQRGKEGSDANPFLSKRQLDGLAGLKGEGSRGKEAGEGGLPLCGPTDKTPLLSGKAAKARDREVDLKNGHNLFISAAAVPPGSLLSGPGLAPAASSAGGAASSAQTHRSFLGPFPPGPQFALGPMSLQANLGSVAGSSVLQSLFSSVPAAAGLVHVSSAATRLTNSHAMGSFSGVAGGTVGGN
Outline: (§2)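 AlphaScreen: enzyme, SAM and compound mixed in 10 mM PBS for 30 min at room temperature; acceptor beads and substrate antibody added, 30 min at room temperature, then streptavidin donor beads; read on AlphaScreen reader.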

[5] = target: T1, Histone-lysine N-methyltransferase EHMT2 (Homo sapiens, UniProt Q96KQ7); test: Inhibition of G9a (unknown origin) assessed as effect on H3K9 methylation incubated for 30 mins by Alphascreen assay; outline: as §2
T1 sequence (Q96KQ7 whole entry): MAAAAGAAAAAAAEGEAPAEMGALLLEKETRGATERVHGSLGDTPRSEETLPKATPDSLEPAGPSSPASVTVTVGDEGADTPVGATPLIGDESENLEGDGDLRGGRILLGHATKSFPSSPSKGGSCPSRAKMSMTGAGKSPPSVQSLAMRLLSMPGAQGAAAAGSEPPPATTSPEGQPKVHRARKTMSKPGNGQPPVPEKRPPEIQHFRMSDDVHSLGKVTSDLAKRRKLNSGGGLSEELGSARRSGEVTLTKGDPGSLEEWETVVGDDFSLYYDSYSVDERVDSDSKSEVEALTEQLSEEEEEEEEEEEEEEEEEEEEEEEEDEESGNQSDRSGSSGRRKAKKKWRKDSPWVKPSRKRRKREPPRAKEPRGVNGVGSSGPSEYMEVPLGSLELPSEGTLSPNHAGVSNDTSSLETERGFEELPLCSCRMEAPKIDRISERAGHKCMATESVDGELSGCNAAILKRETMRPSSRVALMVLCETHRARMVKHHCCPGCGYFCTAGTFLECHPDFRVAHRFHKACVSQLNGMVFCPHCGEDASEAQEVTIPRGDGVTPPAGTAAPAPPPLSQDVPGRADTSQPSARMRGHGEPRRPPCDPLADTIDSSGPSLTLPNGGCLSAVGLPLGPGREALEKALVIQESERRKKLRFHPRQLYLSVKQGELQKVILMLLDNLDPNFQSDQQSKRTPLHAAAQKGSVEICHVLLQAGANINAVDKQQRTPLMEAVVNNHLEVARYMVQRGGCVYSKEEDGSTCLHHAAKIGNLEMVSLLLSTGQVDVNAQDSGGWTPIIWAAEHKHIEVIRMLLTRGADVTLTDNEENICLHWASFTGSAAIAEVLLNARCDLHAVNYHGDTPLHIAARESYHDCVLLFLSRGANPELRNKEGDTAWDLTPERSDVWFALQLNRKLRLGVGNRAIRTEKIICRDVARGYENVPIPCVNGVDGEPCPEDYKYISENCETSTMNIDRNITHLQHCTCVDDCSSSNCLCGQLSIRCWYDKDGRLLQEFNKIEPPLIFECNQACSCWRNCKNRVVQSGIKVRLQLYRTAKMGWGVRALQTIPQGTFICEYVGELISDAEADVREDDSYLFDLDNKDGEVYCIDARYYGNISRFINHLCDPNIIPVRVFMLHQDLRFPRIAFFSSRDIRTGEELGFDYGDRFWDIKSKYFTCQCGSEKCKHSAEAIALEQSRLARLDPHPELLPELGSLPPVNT

[6] = target: WD repeat-containing protein 5 (Homo sapiens) (UniProt P61964); test: Binding affinity to WDR5 (unknown origin) assessed as change in entropy by isothermal titration calorimetry assay

CN1CCN(c2cc(F)c(-c3ccc(C(=O)N(C)C)cc3)cc2Nc2ncnc(Cl)c2N)CC1
MRT [1]: 5.42 h
AUC(0-inf) [2]: 424 ng·h/mL
CL/F [3]: 97.2 mL/min/kg
IC50 [4]: > 100 µM
IC50 [5]: > 100 µM
-TdeltaS [6]: 2.51 kcal/mol
